Experimental data taken from article PMC8513424 (Laryngoscope Investigative Otolaryngology, 2021).
Like-named read-outs stand apart in the source and are kept apart here.

Columns and labels:
[1] = tested on: schwannoma xenografts; conditions: cited from earlier work
[2] = day one, cited from earlier work
[3] = tested on: patients with advanced solid tumors; conditions: cited from earlier work
[4] = tested on: NF2‐deficient benign meningioma Ben‐Men‐1 cells; conditions: cited from earlier work
[5] = tested on: patients with sporadic VS or meningioma; experiment: Pilot 2 safety and tolerability; type: in vivo, human
Outline: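 Phase 0 pre-surgical study: 40 mg of the test compound orally three times weekly for 3 weeks before planned VS/meningioma resection. Adults >18 y had ECOG 0-1, normal organ and marrow function, and could swallow capsules. Excluded were pregnancy, malabsorption, chronic corticosteroids, prolonged QT, active infection, and concurrent antineoplastic therapy or radiotherapy.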

[6] = tested on: hearing of patients with NF2; experiment: Pilot 1 audiograms; type: in vivo, human
[7] = Stability in whole blood kept on ice; type: in vitro ADME
[8] = Pilot 2 intra‐tumoral AR‐42 concentration by LC‐MS/MS; type: in vivo, human
Outline: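 The oral test compound was given at 40 mg three times weekly for 3 weeks before resection. Each VS was divided into peripheral capsule and center, and samples were frozen quickly. Drug was measured by LC-MS/MS against a standard curve of known concentrations, as the mean of three runs. Tumor:plasma ratio = capsule or center concentration ÷ pre-anesthesia plasma concentration.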

[9] = tested on: patients with multiple myeloma, and T‐ and B‐cell lymphomas; conditions: three times weekly for 3 weeks of a 28‐day cycle; cited from earlier work
[10] = tested on: NF2‐associated or sporadic VS or meningiomas; experiment: Pilot 1 tumor volumetric measurement by MRI; type: in vivo, human
[11] = tested on: primary meningioma cells; conditions: read-out: IC50, primary meningioma cells; cited from earlier work
[12] = Patient # 2.7 (meningioma), 40 mg
[13] = Patient 1.1, 837 days on AR‐42, Left parieto‐occipital Meningioma
[14] = Patient 1.1, 837 days on AR‐42, Right neck Schwannoma
[15] = Patient 1.1, Left parieto‐occipital Meningioma
[16] = Patient 1.1, Right IAC Schwannoma
[17] = Patient 1.1, Right neck Schwannoma
[18] = Patient 1.2, 84 days on AR‐42, Right intradural C1 Meningioma
[19] = Patient 1.2, Left trigeminal Schwannoma
[20] = Patient 1.2, Right intradural C1 Meningioma
[21] = Patient 1.4, 275 days on AR‐42, Left IAC Schwannoma
[22] = Patient 1.4, 275 days on AR‐42, Left posterior fossa Meningioma
[23] = Patient 1.4, Left IAC Schwannoma
[24] = Patient 1.4, Left posterior fossa Meningioma
[25] = Patient 1.4, Let foramen magnum Meningioma
[26] = Patient 1.4, Right IAC Schwannoma
[27] = Patient 1.4, Right anterior falx Meningioma
[28] = Patient 1.5, 134 days on AR‐42, Right petroclinoid Meningioma
[29] = Patient 1.5, Right petroclinoid Meningioma
[30] = Patient 1.6, 58 days on AR‐42, Right IAC Schwannoma
[31] = Patient 1.6, Left IAC Schwannoma
[32] = Patient 1.6, Right IAC Schwannoma
[33] = Patient 1.7, Left IAC Schwannoma
[34] = Patient 1.7, Left prepontine cistern Meningioma
[35] = post‐treatment vs on AR‐42, of 11
[36] = pre‐treatment to on‐treatment, of 15

Compound: CC(C)[C@H](C(=O)Nc1ccc(C(=O)NO)cc1)c1ccccc1 [AR‐42]
- AKT activation in schwannoma xenografts [1]: decreased AKT activation
- Apoptosis in schwannoma xenografts [1]: induced apoptosis
- Growth of schwannoma xenografts [1]: inhibited the growth of schwannoma xenografts
- Mean maximal plasma concentration ([2]; 60 mg dose): 1.48 (±0.38) μM
- Maximum plasma concentration ([2]; Patient 1.7, 80 mg dose): 3.25 µM
- Dose‐limiting toxicities (DLTs) ([3]; 30, 60 or 80 mg orally): grade 3 thrombocytopenia and grade 4 psychosis
- Median progression‐free survival ([3]; NF2 and non‐NF2 meningioma subset, RECIST, 95% CI: 1.9—not reached): 9.1 months
- Most common treatment‐related adverse events [3]: cytopenias, fatigue, and nausea
- Recommended phase II dose ([3]; daily, three times weekly for 3 weeks of a 28‐day cycle): 60 mg
- IC50 ([4]; read-out: IC50, Ben‐Men‐1 cells): 1000 nM
- IC50 ([4]; read-out: IC50 for meningiomas, previous in vitro studies): ~1000 nM
- Arrhythmias or QT changes ([5]; Pilot 2, 40 mg): no arrhythmias or QT changes
- Grade 3 or 4 toxicities ([5]; Pilot 2, 3 weeks at 40 mg): no grade 3 or 4 toxicities
- Pure tone average (PTA) after treatment ([6]; Patient 1.6, from 17 db at initiation): 55 db
- Measurable hearing in the contralateral ear on AR‐42 ([6]; patients 1.1, 1.4 and 1.7): remained stable
- Time stable in blood kept on ice [7]: more than 4 hours
- Concentration in meningioma capsule ([8]; 40 mg): 5300 nM
- Concentration in meningioma tumor center ([8]; 40 mg): 1800 nM
- Concentrations of AR‐42 in VS ([8]; 40 mg): 230 to 620 nM
- Concentration in tumors, Capsule ([8]; Patient # 2.1 (VS), 40 mg): 624.2 nM
- Concentration in tumors, Center ([8]; Patient # 2.1 (VS), 40 mg): 577.0 nM
- Concentration in tumors, Capsule ([8]; Patient # 2.2 (VS), 40 mg): 429.4 nM
- Concentration in tumors, Center ([8]; Patient # 2.2 (VS), 40 mg): 586.6 nM
- Concentration in tumors, Capsule ([8]; Patient # 2.4 (VS), 40 mg): 230.6 nM
- Concentration in tumors, Center ([8]; Patient # 2.4 (VS), 40 mg): 289.0 nM
- Concentration in tumors, Capsule ([8]; Patient # 2.6 (VS), 40 mg): 16.2 nM
- Concentration in tumors, Center ([8]; Patient # 2.6 (VS), 40 mg): 7.1 nM
- Concentration in tumors, Capsule [8, 12]: 5296.6 nM
- Concentration in tumors, Center [8, 12]: 1766.2 nM
- Meningioma (subject 2.7) AR‐42 level higher than the VS ([8]; WHO grade I meningioma): 10 fold
- AR‐42 concentrations in tumors compared with plasma ([8]; all tumors, Pilot 2, 40 mg): higher
- Maximum tolerated dose (MTD) [9]: 40 mg
- Median on‐treatment estimated annual growth rate ([10]; 11 evaluable lesions): 22%
- Median post‐treatment estimated annual growth rate ([10]; 11 evaluable lesions): 10%
- % Volume growth on Rx [10, 13]: 54%
- On Rx response [10, 13]: PD (progressive disease (>20% increase in volume))
- % Volume growth on Rx ([10]; Patient 1.1, 837 days on AR‐42, Right IAC Schwannoma): −2%
- % Volume growth on Rx [10, 14]: 52%
- On Rx response [10, 14]: PD (progressive disease (>20% increase in volume))
- Change in GR Pre to On Rx (%) [10, 15]: −128%
- Change in GR Pre to post Rx [10, 15]: −26%
- Est. annual growth rate On Rx (%) [10, 15]: 23%
- Est. annual growth rate Post Rx [10, 15]: 125%
- Change in GR Pre to On Rx (%) [10, 16]: −61%
- Change in GR Pre to post Rx [10, 16]: −10%
- Est. annual growth rate On Rx (%) [10, 16]: −1%
- Est. annual growth rate Post Rx [10, 16]: 50%
- Change in GR Pre to On Rx (%) [10, 17]: −69%
- Change in GR Pre to post Rx [10, 17]: −79%
- Est. annual growth rate On Rx (%) [10, 17]: 22%
- Est. annual growth rate Post Rx [10, 17]: 12%
- % Volume growth on Rx ([10]; Patient 1.2, 84 days on AR‐42, Left trigeminal Schwannoma): −9%
- % Volume growth on Rx [10, 18]: 26%
- On Rx response [10, 18]: PD (progressive disease (>20% increase in volume))
- Change in GR Pre to On Rx (%) [10, 19]: −54%
- Change in GR Pre to post Rx [10, 19]: −11%
- Est. annual growth rate On Rx (%) [10, 19]: −46%
- Est. annual growth rate Post Rx [10, 19]: −3%
- Change in GR Pre to On Rx (%) [10, 20]: 122%
- Change in GR Pre to post Rx [10, 20]: −6%
- Est. annual growth rate On Rx (%) [10, 20]: 138%
- Est. annual growth rate Post Rx [10, 20]: 10%
- % Volume growth on Rx [10, 21]: 60%
- On Rx response [10, 21]: PD (progressive disease (>20% increase in volume))
- % Volume growth on Rx [10, 22]: −24%
- On Rx response [10, 22]: PR (partial response (>20% decrease in volume))
- % Volume growth on Rx ([10]; Patient 1.4, 275 days on AR‐42, Let foramen magnum Meningioma): −19%
- % Volume growth on Rx ([10]; Patient 1.4, 275 days on AR‐42, Right IAC Schwannoma): 9%
- % Volume growth on Rx ([10]; Patient 1.4, 275 days on AR‐42, Right anterior falx Meningioma): 0%
- Change in GR Pre to On Rx (%) [10, 23]: −10%
- Change in GR Pre to post Rx [10, 23]: 20%
- Est. annual growth rate On Rx (%) [10, 23]: 92%
- Est. annual growth rate Post Rx [10, 23]: 122%
- Change in GR Pre to On Rx (%) [10, 24]: −170%
- Change in GR Pre to post Rx [10, 24]: −125%
- Est. annual growth rate On Rx (%) [10, 24]: −37%
- Est. annual growth rate Post Rx [10, 24]: 8%
- Change in GR Pre to On Rx (%) [10, 25]: −158%
- Change in GR Pre to post Rx [10, 25]: −138%
- Est. annual growth rate On Rx (%) [10, 25]: −30%
- Est. annual growth rate Post Rx [10, 25]: −10%
- Change in GR Pre to On Rx (%) [10, 26]: −133%
- Est. annual growth rate On Rx (%) [10, 26]: 18%
- Change in GR Pre to On Rx (%) [10, 27]: 0%
- Change in GR Pre to post Rx [10, 27]: 0%
- Est. annual growth rate On Rx (%) [10, 27]: 0%
- Est. annual growth rate Post Rx [10, 27]: 0%
- % Volume growth on Rx [10, 28]: 104%
- On Rx response [10, 28]: PD (progressive disease (>20% increase in volume))
- Change in GR Pre to On Rx (%) [10, 29]: 41%
- Change in GR Pre to post Rx [10, 29]: −232%
- Est. annual growth rate On Rx (%) [10, 29]: 241%
- Est. annual growth rate Post Rx [10, 29]: −32%
- % Volume growth on Rx ([10]; Patient 1.6, 58 days on AR‐42, Left IAC Schwannoma): 15%
- % Volume growth on Rx [10, 30]: 40%
- On Rx response [10, 30]: PD (progressive disease (>20% increase in volume))
- Change in GR Pre to On Rx (%) [10, 31]: 64%
- Change in GR Pre to post Rx [10, 31]: 32%
- Est. annual growth rate On Rx (%) [10, 31]: 93%
- Est. annual growth rate Post Rx [10, 31]: 61%
- Change in GR Pre to On Rx (%) [10, 32]: 187%
- Est. annual growth rate On Rx (%) [10, 32]: 245%
- % Volume growth on Rx ([10]; Patient 1.7, 10 days on AR‐42, Left IAC Schwannoma): 4%
- % Volume growth on Rx ([10]; Patient 1.7, 10 days on AR‐42, Left prepontine cistern Meningioma): −9%
- Change in GR Pre to On Rx (%) [10, 33]: 13%
- Est. annual growth rate On Rx (%) [10, 33]: 50%
- Change in GR Pre to On Rx (%) [10, 34]: −120%
- Est. annual growth rate On Rx (%) [10, 34]: −113%
- Share of tumors with stable growth ([10]; estimated percent annual growth rates): 20%
- Meningiomas progressed on AR‐42 ([10]; of 7 meningiomas): three
- Meningiomas stable or regressed on AR‐42 ([10]; of 7 meningiomas): Four
- VS progressed on AR‐42 ([10]; of 8 VS): three
- VS stable on AR‐42 ([10]; of 8 VS): Five
- Tumors with stable disease on AR‐42 ([10]; of 15 evaluable tumors): eight
- Share of tumors with partial response ([10]; of 15 tumors): 7%
- Decrease in volume of the tumor with partial response ([10]; on AR‐42): 24%
- Duration of partial response ([10]; posterior fossa meningioma of Patient 1.4): 3 years
- Tumors that rebounded in growth rate (increased more than 20%) after termination [10, 35]: 4
- Tumors with growth rate decreased after termination [10, 35]: 3
- Tumors with growth rate not changed after termination [10, 35]: 4
- Tumors with increased growth rates (>20% increase) [10, 36]: four
- Tumors with reduced growth rates (>20% decrease in growth rate) [10, 36]: eight
- Tumors with stable growth rates (± <20% change) [10, 36]: three
- Median reduction in annual growth rate ([10]; pre‐treatment to on‐treatment, P = 0.259): −54%
- IC50 [11]: 1500 nM
